Assay results: ChEMBL document CHEMBL4382197, “Discovery of QCA570 as an Exceptionally Potent and Efficacious Proteolysis Targeting Chimera (PROTAC) Degrader of the Bromodomain and Extra-Terminal (BET) Proteins Capable of Inducing Complete and Durable Tumor Regression” (J Med Chem, 2018)
The source made the active and inactive calls. The calls are words filed in the database; no cut-off is given here.

Legend:
[1] = molecular target: T1, Protein cereblon/Bromodomain-containing protein 4/Cullin-4A (Homo sapiens) (UniProt O60885+Q96SW2+Q13619); test: Protac activity at cereblon/cullin 4A/BRD4 in human RS4:11 cells assessed as BRD4 degradation at 0.5 nM after 3 hrs in presence of lenalidomide by Western blot analysis; type: cell-based
Method in brief: (§1)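 RS4;11 cells were pre-treated for 2 h with DMSO, lenalidomide (10 μM), MLN4924 (1 μM) or MG-132 (20 μM). The degrader was then added at 0.5 nM for 3 h. Lysates were immunoblotted for BRD2, BRD3 and BRD4, with GAPDH as loading control.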

RS4-11 [2] = test: Induction of apoptosis in human RS4:11 cells at 0.3 to 10 nM after 24 hrs by Annexin V/propidium iodine-double staining-based flow cytometry relative to control; type: functional
Method in brief: (§2)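 Leukemia cells were treated for 24 h or 48 h at the indicated concentrations. They were then collected, washed in cold PBS and stained with Annexin V and propidium iodide. Apoptotic fraction was measured by flow cytometry.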

[3] = Drug uptake in lungs of SCID mouse xenografted with human RS4:11 cells at 5 mg/kg, iv measured at 6 hrs by LC-MS/MS analysis; type: ADME, organism-based, Lung; details: in vivo, BLD = below limit of detection
Method in brief: (§3)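 Female SCID mice with RS4;11 tumors received a single 5 mg/kg intravenous dose in 20% PCP/80% PBS. Plasma (heparin) and tissues were taken at 1, 3 and 6 h, one mouse per time point in duplicate. Plasma was precipitated with acetonitrile containing internal standard. Tissues were homogenized 5:1 in 20% acetonitrile. Quantified by LC-MS/MS against spiked plasma standards (2–2000 ng/mL); values in ng/ml or ng/g.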

[4] = Toxicity in SCID mouse xenografted with human RS4:11 cells at 1 to 5 mg/kg, iv administered 3 times per week for 3 weeks; type: organism-based; details: in vivo, 504 h
Method in brief: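 SCID mice received a subcutaneous dorsal implant of 5×10^6 RS4;11 cells in 50% Matrigel, one tumor per mouse. Mice were randomized at ~100 mm3 into treatment or vehicle groups. Doses were 1, 2.5 or 5 mg/kg three times weekly for 3 weeks, with body weight and signs of toxicity monitored.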

[5] = molecular target: T2, Protein cereblon/Bromodomain-containing protein 3/Cullin-4A (Homo sapiens) (UniProt Q15059+Q96SW2+Q13619); test: Protac activity at cereblon/cullin 4A/BRD3 in human RS4:11 cells assessed as BRD3 degradation at 0.5 nM after 3 hrs in presence of neddylation inhibitor MLN4924 by Western blot analysis; type: cell-based; method in brief: as §1
T2 sequence (Q13619 whole entry, looked up): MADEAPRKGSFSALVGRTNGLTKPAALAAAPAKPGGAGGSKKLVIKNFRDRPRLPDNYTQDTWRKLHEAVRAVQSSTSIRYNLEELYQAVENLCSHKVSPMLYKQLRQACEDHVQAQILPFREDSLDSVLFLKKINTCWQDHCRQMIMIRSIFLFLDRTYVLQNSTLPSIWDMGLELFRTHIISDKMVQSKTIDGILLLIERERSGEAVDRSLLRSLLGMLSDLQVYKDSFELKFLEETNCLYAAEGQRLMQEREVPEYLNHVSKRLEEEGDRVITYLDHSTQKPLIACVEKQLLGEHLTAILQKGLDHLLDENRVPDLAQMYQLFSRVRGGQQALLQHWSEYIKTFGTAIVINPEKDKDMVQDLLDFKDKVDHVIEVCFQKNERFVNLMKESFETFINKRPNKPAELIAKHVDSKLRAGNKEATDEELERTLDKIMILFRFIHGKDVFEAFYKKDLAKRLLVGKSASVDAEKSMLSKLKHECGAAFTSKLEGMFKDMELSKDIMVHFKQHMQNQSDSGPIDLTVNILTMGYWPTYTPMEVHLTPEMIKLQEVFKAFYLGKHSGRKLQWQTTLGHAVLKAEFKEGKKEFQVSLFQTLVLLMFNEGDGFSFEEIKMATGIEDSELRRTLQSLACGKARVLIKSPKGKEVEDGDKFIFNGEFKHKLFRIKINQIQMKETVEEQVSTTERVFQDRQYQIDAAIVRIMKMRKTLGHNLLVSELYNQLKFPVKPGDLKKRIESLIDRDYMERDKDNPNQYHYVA
T2 sequence (Q15059 whole entry, looked up): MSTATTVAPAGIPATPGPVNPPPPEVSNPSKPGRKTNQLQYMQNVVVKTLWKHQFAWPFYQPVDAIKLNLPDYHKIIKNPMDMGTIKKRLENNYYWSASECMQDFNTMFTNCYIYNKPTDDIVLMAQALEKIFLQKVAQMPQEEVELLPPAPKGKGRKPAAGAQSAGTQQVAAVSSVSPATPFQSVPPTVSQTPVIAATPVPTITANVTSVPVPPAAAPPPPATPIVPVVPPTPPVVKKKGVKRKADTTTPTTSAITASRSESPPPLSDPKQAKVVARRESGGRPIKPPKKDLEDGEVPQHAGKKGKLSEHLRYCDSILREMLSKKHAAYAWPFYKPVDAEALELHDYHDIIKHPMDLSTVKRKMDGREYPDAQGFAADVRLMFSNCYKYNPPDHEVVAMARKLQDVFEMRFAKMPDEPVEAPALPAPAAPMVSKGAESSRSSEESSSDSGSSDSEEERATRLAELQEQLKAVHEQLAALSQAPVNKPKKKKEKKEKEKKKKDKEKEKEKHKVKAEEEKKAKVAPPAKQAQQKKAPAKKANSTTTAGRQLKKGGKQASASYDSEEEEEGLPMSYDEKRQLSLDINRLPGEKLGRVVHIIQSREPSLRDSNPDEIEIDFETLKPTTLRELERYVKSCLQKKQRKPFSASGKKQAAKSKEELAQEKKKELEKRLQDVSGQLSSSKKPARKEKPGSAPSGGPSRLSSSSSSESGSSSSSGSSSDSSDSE
T2 sequence (Q96SW2 whole entry, looked up): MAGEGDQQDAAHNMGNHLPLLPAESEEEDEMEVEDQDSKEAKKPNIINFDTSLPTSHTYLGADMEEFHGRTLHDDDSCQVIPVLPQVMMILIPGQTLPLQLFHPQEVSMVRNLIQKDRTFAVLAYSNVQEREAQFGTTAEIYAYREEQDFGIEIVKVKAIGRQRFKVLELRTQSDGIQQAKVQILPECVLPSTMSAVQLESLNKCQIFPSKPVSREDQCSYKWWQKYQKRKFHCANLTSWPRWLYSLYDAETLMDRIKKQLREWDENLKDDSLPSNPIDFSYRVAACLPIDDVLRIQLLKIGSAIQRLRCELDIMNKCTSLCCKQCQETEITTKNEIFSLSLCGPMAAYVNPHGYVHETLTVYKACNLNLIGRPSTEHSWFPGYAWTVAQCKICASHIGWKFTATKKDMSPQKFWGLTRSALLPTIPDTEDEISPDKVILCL

[6] = molecular target: T1, Protein cereblon/Bromodomain-containing protein 4/Cullin-4A (Homo sapiens); test: Protac activity at cereblon/cullin 4A/BRD4 in human RS4:11 cells assessed as BRD4 degradation at 0.5 nM after 3 hrs by Western blot analysis; type: cell-based
[7] = Drug uptake in liver of SCID mouse xenografted with human RS4:11 cells at 5 mg/kg, iv measured at 6 hrs by LC-MS/MS analysis; type: ADME, organism-based; details: in vivo, BLD = below limit of detection; method in brief: as §3
RS4-11 [8] = test: Induction of apoptosis in human RS4:11 cells at 0.1 nM after 48 hrs by Annexin V/propidium iodine-double staining-based flow cytometry relative to control; type: functional; method in brief: as §2
MOLM-13 = test: Growth inhibition of human MOLM13 cells after 96 hrs by CCK8 assay; type: functional, cell-based; details: MOLM-13, 96 h
Mus musculus [9] = test: In vivo Protac activity at cereblon/cullin/BRD4 in tumor of human RS4:11 cells xenografted in SCID mouse assessed as reduction in BRD4 protein expression at 1 to 5 mg/kg, iv administered as single dose and measured at 24 hrs post dose by Western blot analysis; type: functional, organism-based
Method in brief: (§4)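 SCID mice bearing subcutaneous RS4;11 tumors were given a single intravenous dose of 1 or 5 mg/kg. Tumors were harvested at 1, 6 and 24 h, two mice per time point. Tissue was ground in liquid nitrogen and lysed in CST buffer with protease inhibitors. 20 µg lysate per lane was probed for BRD2, BRD3, BRD4, c-Myc and cleaved PARP, with GAPDH as loading control.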

[10] = molecular target: T3, Protein cereblon/Bromodomain-containing protein 2/Cullin-4A (Homo sapiens) (UniProt P25440+Q96SW2+Q13619); test: Protac activity at cereblon/cullin 4A/BRD2 in human RS4:11 cells assessed as BRD2 degradation at 30 to 100 pM after 3 hrs by Western blot analysis; type: cell-based
T3 sequence (P25440 whole entry, looked up): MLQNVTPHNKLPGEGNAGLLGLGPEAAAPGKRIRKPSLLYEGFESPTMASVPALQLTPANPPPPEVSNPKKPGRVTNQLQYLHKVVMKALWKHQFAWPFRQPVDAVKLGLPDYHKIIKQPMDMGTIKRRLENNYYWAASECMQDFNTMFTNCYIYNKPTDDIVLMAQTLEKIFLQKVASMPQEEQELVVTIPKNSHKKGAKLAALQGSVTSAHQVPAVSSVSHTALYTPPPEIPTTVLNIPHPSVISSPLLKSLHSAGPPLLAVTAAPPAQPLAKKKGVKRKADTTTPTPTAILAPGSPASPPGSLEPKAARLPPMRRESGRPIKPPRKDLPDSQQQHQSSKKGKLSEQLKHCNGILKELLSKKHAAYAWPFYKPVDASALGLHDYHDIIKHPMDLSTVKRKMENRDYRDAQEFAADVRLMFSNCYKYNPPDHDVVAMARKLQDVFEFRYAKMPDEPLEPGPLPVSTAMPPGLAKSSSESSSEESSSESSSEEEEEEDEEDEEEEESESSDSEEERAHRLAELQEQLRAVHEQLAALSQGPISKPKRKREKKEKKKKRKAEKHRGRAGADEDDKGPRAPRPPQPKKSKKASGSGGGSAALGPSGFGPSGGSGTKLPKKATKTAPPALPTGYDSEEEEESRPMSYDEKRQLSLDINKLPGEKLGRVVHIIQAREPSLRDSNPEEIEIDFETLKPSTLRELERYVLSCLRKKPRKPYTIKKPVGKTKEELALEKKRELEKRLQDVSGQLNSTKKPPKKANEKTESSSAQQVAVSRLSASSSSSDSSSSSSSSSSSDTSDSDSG
T3 sequence (Q13619 whole entry, looked up): as the sequence (Q13619 whole entry, looked up) above
T3 sequence (Q96SW2 whole entry, looked up): as the sequence (Q96SW2 whole entry, looked up) above

[11] = molecular target: T3, Protein cereblon/Bromodomain-containing protein 2/Cullin-4A (Homo sapiens); test: Protac activity at cereblon/cullin 4A/BRD2 in human RS4:11 cells assessed as BRD2 degradation at 0.5 nM after 3 hrs in presence of proteasome inhibitor MG132 by Western blot analysis; type: cell-based; method in brief: as §1
[12] = molecular target: T2, Protein cereblon/Bromodomain-containing protein 3/Cullin-4A (Homo sapiens); test: Protac activity at cereblon/cullin 4A/BRD3 in human MV4-11 cells assessed as BRD3 degradation at 10 pM after 3 hrs by Western blot analysis; type: cell-based
MV4-11 [13] = test: Antitumor activity against human MV4-11 cells xenografted in SCID mouse assessed tumor regression at 1 mg/kg, iv administered 3 times per week for 2 weeks; type: functional, organism-based
Method in brief: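 MV4;11 xenografts: 5×10^6 cells in 50% Matrigel injected subcutaneously on the dorsal side of SCID mice, one tumor per mouse. Mice randomized at ~100 mm3. Dosed intravenously three times a week for two weeks. Tumor volume = L × W2/2; body weight monitored.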

MV4-11 [14] = test: Induction of apoptosis in human MV4-11 cells at 1 nM after 24 hrs by Annexin V/propidium iodine-double staining-based flow cytometry relative to control; type: functional; method in brief: as §2
MV4-11 [15] = test: Induction apoptosis in human MV4-11 cells assessed as caspase-3 activation at 0.3 nM after 24 hrs by Western blot analysis; type: functional, cell-based
Method in brief: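 Cells (1.5–2×10^6/well) were treated for 24 h, washed in cold PBS and lysed in RIPA with protease inhibitors. 20 µg lysate was run on 4–20% or 4–12% gels and transferred to PVDF. Blots were probed for cleaved PARP and cleaved caspase 3, with GAPDH as loading control. Detection by ECL.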

[16] = molecular target: T2, Protein cereblon/Bromodomain-containing protein 3/Cullin-4A (Homo sapiens); test: Protac activity at cereblon/cullin 4A/BRD3 in human RS4:11 cells assessed as BRD3 degradation at 10 pM after 3 hrs by Western blot analysis; type: cell-based
[17] = Drug uptake in heart of SCID mouse xenografted with human RS4:11 cells at 5 mg/kg, iv measured at 6 hrs by LC-MS/MS analysis; type: ADME, organism-based; details: in vivo, BLD = below limit of detection; method in brief: as §3
[18] = molecular target: T3, Protein cereblon/Bromodomain-containing protein 2/Cullin-4A (Homo sapiens); test: Protac activity at cereblon/cullin 4A/BRD2 in human RS4:11 cells assessed as BRD2 degradation at 0.5 nM after 3 hrs in presence of neddylation inhibitor MLN4924 by Western blot analysis; type: cell-based; method in brief: as §1
Mus musculus [19] = test: In vivo Protac activity at cereblon/cullin/BRD2 in tumor of human RS4:11 cells xenografted in SCID mouse assessed as reduction in BRD2 protein expression at 1 to 5 mg/kg, iv administered as single dose and measured at 1 to 6 hrs by Western blot analysis; type: functional, organism-based; method in brief: as §4
[20] = molecular target: Protein cereblon/Eukaryotic peptide chain release factor GTP-binding subunit ERF3A/Cullin-4A (Homo sapiens) (UniProt Q96SW2+Q13619+P15170); test: Induction of Cereblon/Cullin 4A-mediated-GSPT1 degradation in human RS4:11 cells at 0.01 to 10 nM after 3 hrs by Western blot analysis; type: cell-based
Sequence of Protein cereblon/Eukaryotic peptide chain release factor GTP-binding subunit ERF3A/Cullin-4A (Homo sapiens) (P15170 whole entry, looked up): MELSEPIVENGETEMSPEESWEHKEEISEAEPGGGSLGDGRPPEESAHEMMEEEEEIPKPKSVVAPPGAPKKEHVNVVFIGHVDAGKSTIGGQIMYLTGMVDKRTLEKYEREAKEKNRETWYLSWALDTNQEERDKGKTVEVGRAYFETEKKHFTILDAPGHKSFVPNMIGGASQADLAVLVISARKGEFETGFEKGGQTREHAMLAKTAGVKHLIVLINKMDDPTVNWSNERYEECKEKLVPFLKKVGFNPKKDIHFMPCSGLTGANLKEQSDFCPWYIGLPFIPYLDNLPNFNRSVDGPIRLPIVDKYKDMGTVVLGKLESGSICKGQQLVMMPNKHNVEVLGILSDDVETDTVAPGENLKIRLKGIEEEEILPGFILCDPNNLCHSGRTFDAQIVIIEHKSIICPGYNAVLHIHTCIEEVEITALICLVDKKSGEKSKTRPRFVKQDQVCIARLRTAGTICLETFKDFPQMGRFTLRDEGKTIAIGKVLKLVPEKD
Sequence of Protein cereblon/Eukaryotic peptide chain release factor GTP-binding subunit ERF3A/Cullin-4A (Homo sapiens) (Q13619 whole entry, looked up): as the sequence (Q13619 whole entry, looked up) above
Sequence of Protein cereblon/Eukaryotic peptide chain release factor GTP-binding subunit ERF3A/Cullin-4A (Homo sapiens) (Q96SW2 whole entry, looked up): as the sequence (Q96SW2 whole entry, looked up) above

RS4-11 [21] = test: Growth inhibition of human RS4:11 cells after 96 hrs by CCK8 assay; type: functional, cell-based; details: RS4-11, 96 h

Activity [1]: inactive
Drug uptake [3]: Bld
Activity [5]: inactive
Activity [6]: Active
Drug uptake [7]: Bld
IC50 (MOLM-13): 0.062 nM
Activity [10]: Active
Activity [11]: inactive
Activity [12]: Active
Activity [16]: Active
Drug uptake [17]: Bld
Activity [18]: inactive
Activity [20]: inactive
IC50 (RS4-11 [21]): 0.032 nM
SMILES: Cc1nnc2n1Cc1sc(C#Cc3cnn(CCCC#Cc4cccc5c4CN(C4CCC(=O)NC4=O)C5=O)c3)c(Cc3ccccc3)c1OC2 (configuration not stated)
Activity (RS4-11 [2]): 15 - 30%
Activity [4]: Non-Toxic
Activity (RS4-11 [8]): >40%
Activity (Mus musculus [9]): Active
Activity (MV4-11 [13]): Active
Activity (MV4-11 [14]): >60%
Activity (MV4-11 [15]): Active
Activity (Mus musculus [19]): Active
